# Laboratory results from ChEMBL document CHEMBL3259518, “Semisynthesis, ex vivo evaluation, and SAR studies of coumarin derivatives as potential antiasthmatic drugs” (Eur J Med Chem, 2014).
# Legend:
# Format in all cases: functional
# [1] = Antiasthamic activity in Wistar rat tracheal ring assessed as reversal of carbachol-induced contraction; details: Trachea
# How it was run: (§1)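 Tracheas from male Wistar rats (250–300 g) were cleaned and cut into 4–5 mm rings of 2–3 cartilages each. Tension was recorded with force transducers. After equilibration, rings were contracted with 1 µM carbachol and washed every 40 min for 2 h. Cumulative concentration–response curves followed carbachol contraction, with relaxation taken from tone before vs after addition. Theophylline (1.67–550 µM) was the positive control. Six animals per group; EC50 and Emax came from nonlinear curve fitting.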
# [2] = Antiasthamic activity in Wistar rat tracheal ring assessed as reversal of carbachol-induced contraction at 0.1 to 500 uM relative to control; details: Trachea; how it was run: as §1
# Trachea = experiment: Potency index, ratio of theophylline EC50 to compound EC50 for antiasthamic activity in Wistar rat tracheal ring assessed as reversal of carbachol-induced contraction
Structure (SMILES),EC50 [1],Emax [2],Ratio EC50 (Trachea)
O=C(Oc1cc2ccc(=O)oc2cc1OC(=O)c1ccccc1)c1ccccc1,,12%,
Cc1cc(=O)oc2cc(OC(=O)c3ccccc3)ccc12,,34%,
Cc1cc(=O)oc2cc(O)ccc12 [HYMECROMONE],260 µM,90%,
CCOC(=O)COc1ccc2ccc(=O)oc2c1,,31%,
O=C(Oc1ccc2ccc(=O)oc2c1)c1ccccc1,,26%,
O=c1ccc2cc(O)c(O)cc2o1 [ESCULETIN],,47.9%,
CC(=O)Oc1ccc2ccc(=O)oc2c1 [7-ACETOXYCOUMARIN],,16%,
Cn1c(=O)c2nc[nH]c2n(C)c1=O [THEOPHYLLINE],144 µM,100%,
CCOC(=O)COc1cc2ccc(=O)oc2cc1OCC(=O)OCC,,33%,

# Second part, led by results:
EC50 [1],Structure (SMILES),Emax [2],Ratio EC50 (Trachea)
231 µM,CC(=O)Oc1cc2ccc(=O)oc2cc1OC(C)=O,77%,
200 µM,CCOC(=O)COc1ccc2c(C)cc(=O)oc2c1,70%,
244 µM,COc1ccc2ccc(=O)oc2c1 [HERNIARIN],100%,
267 µM,CCCOc1ccc2c(C)cc(=O)oc2c1,100%,
449 µM,O=c1ccc2ccc(O)cc2o1 [UMBELLIFERONE],67%,
42 µM,CCOc1cc2ccc(=O)oc2cc1OCC,100%,4
133 µM,CCCOc1ccc2ccc(=O)oc2c1 [7-PROPOXYCOUMARIN],100%,
360 µM,CC(=O)Oc1ccc2c(C)cc(=O)oc2c1,62%,
80 µM,CCOc1ccc2c(C)cc(=O)oc2c1,100%,
230 µM,COc1ccc2c(C)cc(=O)oc2c1 [HYMECROMONE METHYL ETHER],100%,
80 µM,COc1cc2ccc(=O)oc2cc1OC [SCOPARONE],100%,
245 µM,CCOc1ccc2ccc(=O)oc2c1 [ETHOXYCOUMARIN],100%,
89 µM,CCCOc1cc2ccc(=O)oc2cc1OCCC,100%,
